{"source": "the EternaBench riboswitch data", "key": {"[1]": {"tested_on": "MS2 coat protein", "assay": "apparent Kd, MS2 coat protein; higher = weaker binding; RNA-MaP array; theophylline 2 mM where present", "procedure,_shortened": "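SNAP-549-labelled MS2 coat protein, doubled from 0.7 or 1.5 nM to 3 µM, was titrated over designs transcribed by stalled E. coli RNA polymerase on Illumina sequencing-chip clusters. Titrations were run without and then with constant ligand in 100 mM Tris-HCl pH 7.5, 80 mM KCl, 4 mM MgCl2, BSA, DTT, yeast tRNA and Tween-20. The apparent Kd is the median of filtered per-cluster fits to green signal normalised to red-channel RNA signal and control-cluster median Fmax.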"}, "[2]": {"tested_on": "MS2 coat protein", "assay": "apparent Kd, MS2 coat protein; higher = weaker binding; RNA-MaP array", "procedure,_shortened": "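RNA designs were transcribed from sequenced DNA templates on an Illumina sequencing chip and then incubated at room temperature with fluorescently labeled MS2 coat protein at 1.5 nM to 3 μM, with or without input ligand, in Tris-HCl pH 7.5 buffer containing KCl, MgCl2, BSA, DTT, tRNA and Tween20. Incubation lasted 0.8–1.5 h at the lowest protein concentrations and 10–20 min at the highest. Apparent Kd is the median of binding-curve fits made for each cluster. Designs measured on fewer than 10 clusters were excluded.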"}, "[3]": {"settings": "designed as: ON switch for theophylline, no ligand"}, "[4]": {"settings": "ligand present: theophylline, designed as: ON switch for theophylline"}, "[5]": {"settings": "designed as: OFF switch for theophylline, no ligand"}, "[6]": {"settings": "ligand present: theophylline, designed as: OFF switch for theophylline"}, "[7]": {"settings": "designed as: OFF switch for tryptophan, no ligand"}, "[8]": {"settings": "ligand present: tryptophan, designed as: OFF switch for tryptophan"}, "[9]": {"settings": "designed as: OFF switch for flavin mononucleotide, no ligand"}, "[10]": {"settings": "ligand present: flavin mononucleotide, designed as: OFF switch for flavin mononucleotide"}, "[11]": {"settings": "designed as: ON switch for flavin mononucleotide, no ligand"}, "[12]": {"settings": "ligand present: flavin mononucleotide, designed as: ON switch for flavin mononucleotide"}}, "data": [{"sequence": "CGAUCUUUCGAAAGAAGGAUCGAGUCUGAUACCAGAGACGAAAGUCUCCCUUGGCAGCAGUGCCAACAUGAGGAUCACCCAUGUA", "values": [{"measurement": "apparent Kd", "setting": "[1]; [3]", "result": 18.7, "unit": "nM"}, {"measurement": "apparent Kd", "setting": "[1]; [4]", "result": 21.1, "unit": "nM"}]}, {"sequence": "ACAUUAGUUGGCGAUACCAGCUAUAGGCCUUCUGGGCGACAUGAGGAUCACCCAUGUGAUGGCCCUUGGCAGCGCUGAUUGAUGU", "values": [{"measurement": "apparent Kd", "setting": "[1]; [3]", "result": 151, "unit": "nM"}, {"measurement": "apparent Kd", "setting": "[1]; [4]", "result": 41.4, "unit": "nM"}]}, {"sequence": "UAUAUAUAUAGUGAUACCAGCAGAGAAAACGUUUAUCCUAACAUGAGGAUCACCCAUGUAUGCCCUUGGCAGCGUUAUAUAUAUA", "values": [{"measurement": "apparent Kd", "setting": "[1]; [5]", "result": 24, "unit": "nM"}, {"measurement": "apparent Kd", "setting": "[1]; [6]", "result": 32.4, "unit": "nM"}]}, {"sequence": "UUAUAUAUACAUGAGGAUCACCCAUGUGAUACCAGCCUGGAAACAGGCCCUUGGCAGCACAAAUACUCCAGAAAAUAUAAUAAAU", "values": [{"measurement": "apparent Kd", "setting": "[1]; [5]", "result": 26.7, "unit": "nM"}, {"measurement": "apparent Kd", "setting": "[1]; [6]", "result": 199, "unit": "nM"}]}, {"sequence": "GAUCUGUCGGGUGAUACCAGCCUCGGCGCGUCUCGCGCUGAACAUGAGGAUCACCCAUGUGGCCCUUGGCAGCACAUGACAAAUC", "values": [{"measurement": "apparent Kd", "setting": "[1]; [3]", "result": 574, "unit": "nM"}, {"measurement": "apparent Kd", "setting": "[1]; [4]", "result": 44.2, "unit": "nM"}]}, {"sequence": "AAUAACAUGAGGAUCACCCAUGUAAAAGAUACCAGAUGCAUGAUGAUCCCUUGGCAGCUUAAAACGCGAUUGAUUACAAUCGCGA", "values": [{"measurement": "apparent Kd", "setting": "[1]; [3]", "result": 33.3, "unit": "nM"}, {"measurement": "apparent Kd", "setting": "[1]; [4]", "result": 107, "unit": "nM"}]}, {"sequence": "ACAUGAGGAUCACCCAUGUCACGGCACGAUACCAGCUGAUGCGGUGGCCCUUGGCAGCGUGACGUUUGGUCCCGCGGAUGACACG", "values": [{"measurement": "apparent Kd", "setting": "[1]; [3]", "result": 200, "unit": "nM"}, {"measurement": "apparent Kd", "setting": "[1]; [4]", "result": 117, "unit": "nM"}]}, {"sequence": "ACAUGAGGAUCACCCAUGUAGUGGCACGAUACCAGCUGAUCCCGUGGCCCUUGGCAGCGUCCGGUGUGGUGCGCCGGGUUGGAGC", "values": [{"measurement": "apparent Kd", "setting": "[1]; [3]", "result": 49.1, "unit": "nM"}, {"measurement": "apparent Kd", "setting": "[1]; [4]", "result": 61.7, "unit": "nM"}]}, {"sequence": "UGUUUGGUGCGCGAGUGUUGGAUAAUUGAUACCAGUGUAGAAGUGCGCCCUUGGCAGCGAAUCCUAACAUGAGGAUCACCCAUGU", "values": [{"measurement": "apparent Kd", "setting": "[1]; [3]", "result": 46.1, "unit": "nM"}, {"measurement": "apparent Kd", "setting": "[1]; [4]", "result": 57.8, "unit": "nM"}]}, {"sequence": "AGCGGAACGGAAGGGUCCCGAAAUUGUGAUACCAGCCUUGAAUCCGGCCCUUGGCAGCACAUGAGGAUCACCCAUGUACUGCGGU", "values": [{"measurement": "apparent Kd", "setting": "[1]; [5]", "result": 13, "unit": "nM"}, {"measurement": "apparent Kd", "setting": "[1]; [6]", "result": 45, "unit": "nM"}]}, {"sequence": "AUAUGAUCAUGUGAUACCAGAAAUGGUAUUCCUCGCUGGAUUACAUGAGGAUCACCCAUGUUCCCUUGGCAGCAUAUGAUCAUAU", "values": [{"measurement": "apparent Kd", "setting": "[1]; [5]", "result": 21.4, "unit": "nM"}, {"measurement": "apparent Kd", "setting": "[1]; [6]", "result": 269, "unit": "nM"}]}, {"sequence": "UGUAACAUGAGGAUCACCCAUGUGAGUGAUACCAGAUUAGUAUUAGUCCCUUGGCAGCACAUUGGGCGAGUGUAUAGUCUAUGCG", "values": [{"measurement": "apparent Kd", "setting": "[1]; [3]", "result": 154, "unit": "nM"}]}, {"sequence": "ACUAGUUGUGCAGAUACCAGACAUGAGGAUCACCCAUGUUUGGGAUCUUCGGAUCUUCCUGUCCCUUGGCAGCUGUACAUCUAGA", "values": [{"measurement": "apparent Kd", "setting": "[1]; [5]", "result": 85, "unit": "nM"}, {"measurement": "apparent Kd", "setting": "[1]; [6]", "result": 22.5, "unit": "nM"}]}, {"sequence": "GUAUGGAAACAUACUAGGGUAUCAUGAGAUACCAGUACAGAAAUGUACCCUUGGCAGCUCAAGCAUACAUGAGGAUCACCCAUGU", "values": [{"measurement": "apparent Kd", "setting": "[1]; [5]", "result": 16.4, "unit": "nM"}, {"measurement": "apparent Kd", "setting": "[1]; [6]", "result": 27.1, "unit": "nM"}]}, {"sequence": "ACAUGAGGAUCACCCAUGUCAAGGCACGAUACCAGCUGAUCCGGUGGCCCUUGGCAGCGUCACGUUUGGUCCCGCGGAUGACACG", "values": [{"measurement": "apparent Kd", "setting": "[1]; [3]", "result": 64.7, "unit": "nM"}, {"measurement": "apparent Kd", "setting": "[1]; [4]", "result": 108, "unit": "nM"}]}, {"sequence": "UGACAUUGCUCAGAUACCAGACAUGAGGAUCACCCAUGUACCAAGAAAACGUACAAUAAUGUCCCUUGGCAGCUGAGCAAUGUCU", "values": [{"measurement": "apparent Kd", "setting": "[1]; [5]", "result": 101, "unit": "nM"}, {"measurement": "apparent Kd", "setting": "[1]; [6]", "result": 549, "unit": "nM"}]}, {"sequence": "GAUCCGUACCAGACCUUCAAUGGACUCAGUCGAGGACCGGUACGGCCGCCACUCGGAGAAGAACAUGAGGAUCACCCAUGUGAUG", "values": [{"measurement": "apparent Kd", "setting": "[2]; [7]", "result": 36.3, "unit": "nM"}, {"measurement": "apparent Kd", "setting": "[2]; [8]", "result": 53.8, "unit": "nM"}]}, {"sequence": "CAAAUGUGCACUCGUGAUACAUGAGGAUCACCCAUGUCAACUAAGGAUAUCUGGAAGUCACAUCGAGAGAAGGUAGCGUACCCU", "values": [{"measurement": "apparent Kd", "setting": "[2]; [9]", "result": 10.5, "unit": "nM"}, {"measurement": "apparent Kd", "setting": "[2]; [10]", "result": 9.44, "unit": "nM"}]}, {"sequence": "AGCUCGUAGACAUGAGGAUCACCCAUGUAGAUCAAGAAAUUCAAGGAUAUUGGGAGUAAGCCGUGCAAGAAGGUGAGACUAGAU", "values": [{"measurement": "apparent Kd", "setting": "[2]; [11]", "result": 57, "unit": "nM"}, {"measurement": "apparent Kd", "setting": "[2]; [12]", "result": 45.2, "unit": "nM"}]}, {"sequence": "UGUAGACAUGAGGAUCACCCAUGUGCAACUGCAACAGGAUAUAGGGAGCGAUAGGAACGCCUAGAAGGGUUGAUCU", "values": [{"measurement": "apparent Kd", "setting": "[2]; [11]", "result": 28.2, "unit": "nM"}, {"measurement": "apparent Kd", "setting": "[2]; [12]", "result": 24.6, "unit": "nM"}]}, {"sequence": "GUAAACGCCACAGGAUAUUGGCAGAAUAAGGAGCAAGAAGGGUGGGAUAGAAUCACGUGAACAUGAGGAUCACCCAUGUGUGGA", "values": [{"measurement": "apparent Kd", "setting": "[2]; [11]", "result": 55.3, "unit": "nM"}, {"measurement": "apparent Kd", "setting": "[2]; [12]", "result": 38, "unit": "nM"}]}, {"sequence": "GACAAAAUGGUAGGAUAUGCUUGGUCUUGAUCAGCAGAAGGACCACAUGAGGAUCACCCAUGUGCAGUGAUUCUGGGAGCUCGC", "values": [{"measurement": "apparent Kd", "setting": "[2]; [9]", "result": 55.2, "unit": "nM"}, {"measurement": "apparent Kd", "setting": "[2]; [10]", "result": 93.3, "unit": "nM"}]}, {"sequence": "ACCGUGUCAGGAUAUCGGGUAUUCUUCCGUAUAAUACCAGCCGAGAAGGGACAUGAGGAUCACCCAUGUGGACA", "values": [{"measurement": "apparent Kd", "setting": "[2]; [9]", "result": 33.2, "unit": "nM"}, {"measurement": "apparent Kd", "setting": "[2]; [10]", "result": 57.8, "unit": "nM"}]}, {"sequence": "AUGAAAAGUACAGGAUAUAUAUAAACACAAAACGGACAUGAGGAUCACCCAUGUUGACGUUGUCAAUAGAAGGGUACCAACACA", "values": [{"measurement": "apparent Kd", "setting": "[2]; [11]", "result": 26.1, "unit": "nM"}, {"measurement": "apparent Kd", "setting": "[2]; [12]", "result": 10.7, "unit": "nM"}]}, {"sequence": "UGUACCUGUAUCUGGUCCAUAGUAUAACCUCGAGGACCGGUACGGCCGCCACUCGUCGGACCACAUGAGGAUCACCCAUGUACCG", "values": [{"measurement": "apparent Kd", "setting": "[2]; [7]", "result": 11.6, "unit": "nM"}, {"measurement": "apparent Kd", "setting": "[2]; [8]", "result": 12.7, "unit": "nM"}]}]}
